Compounds with a hit are over-represented: about 2.6% of the library has one in this group of screens.
ARFGAP1 inh: inhibitors of rat ARFGAP1 GAP activity, primary screen, biochemical, fluorescence polarization, GDP tracer; inhibition, % at 16.5 µM; 360,000 tested, 0.26% active; Arfgap1-stimulated ARF1 GTP hydrolysis, GDP FP detection;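 active = inhibition above a per-plate limit, mean inhibition of low control wells plus 3 SD, cut at about 25% in these data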
Target sequence (Q62848 1-136 limits assumed): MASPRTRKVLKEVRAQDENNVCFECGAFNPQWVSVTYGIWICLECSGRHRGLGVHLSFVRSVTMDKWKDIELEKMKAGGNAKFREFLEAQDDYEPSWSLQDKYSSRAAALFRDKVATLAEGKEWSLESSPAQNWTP
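Replicates: Single well per compound | Assay system: Truncated rat Arfgap1 GAP domain | Control set: No-Arfgap1 wells (100%) versus DMSO full-reaction wells (0%) | Times: Enzyme reaction 120 min at 25 °C after 20 min preincubation | Reagent: Human ARF1(Δ1-17)-GTP substrate | Measured by: Tracer-displacement fluorescence polarization with EDTA stop, 620/688 nm | Measure: Percent inhibition of Arfgap1-stimulated GTP hydrolysis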
esBAF inh: Bmi1 luciferase reporter increase in mESCs, primary screen, esBAF inhibitor project, mouse ES cells, Bmi1 luciferase knock-in, single point; 24 h; 100% = twice the neutral-well signal; reporter increase, % at 12.5 µM; 350,000 tested, 2% active; AID 602393, 2012; in the data active = activation above about 40%;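 also: a rise in the Bmi1 reporter signal indicates esBAF inhibition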
ASAP1 GAP inh: inhibitors of human ASAP1 ArfGAP activity, primary screen, biochemical, fluorescence polarization; AID 624377, 2012; Arf-GAP with SH3 domain, ANK repeat and PH domain-containing protein 1 (Homo sapiens), …; ASAP1-stimulated ARF1 GTP hydrolysis, GDP FP detection; 360,000 tested, 0.19% active; inhibition, % at 16.5 µM; in the data active = inhibition above about 25%
Target sequence (Q9ULH1 325-724 limits assumed): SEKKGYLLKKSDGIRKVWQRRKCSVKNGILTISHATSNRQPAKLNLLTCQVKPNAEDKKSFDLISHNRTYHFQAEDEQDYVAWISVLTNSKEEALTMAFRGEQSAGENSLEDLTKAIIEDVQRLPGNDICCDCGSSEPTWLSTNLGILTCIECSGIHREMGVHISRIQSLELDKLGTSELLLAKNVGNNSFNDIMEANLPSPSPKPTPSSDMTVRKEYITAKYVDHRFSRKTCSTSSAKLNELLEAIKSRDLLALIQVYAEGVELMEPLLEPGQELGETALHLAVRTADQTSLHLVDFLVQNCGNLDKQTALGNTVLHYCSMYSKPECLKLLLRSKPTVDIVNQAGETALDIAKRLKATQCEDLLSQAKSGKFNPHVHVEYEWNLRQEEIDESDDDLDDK
SMARCA2 activ: SMARCA2 (BRM) function activators, primary screen, cell-based, luminescence, high throughput. 370,000 tested, 1% active. MG213 cells, MMTV-luciferase reporter, dexamethasone, overnight. activation, % at 9.1 µM; in the data active = activation above about 7.8%
SMARCA2 conf: SMARCA2 (BRM) function activators, confirmation, cell-based, luminescence, triplicate | shares compounds with SMARCA2 activ | MG213 cells, MMTV-luciferase with dexamethasone, overnight; MG213 cells expressing E1A, Rb sequestered; DMSO wells 0%, reference activator 100% | activation, % at 9.1 µM | 3,500 tested, 30% active | AID 652260, 2013;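 active = activation above its plate's cutoff, the mean activation of tested wells plus 3 SD, cut at about 7.9% in these data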
VP16 Luc act: GAL4-VP16 luciferase reporter activation, counter-screen for SMARCA2 (BRM) activator project, cell-based, pG5luc, luminescence, high throughput; shares compounds with SMARCA2 activ; HEK293 GAL4-VP16 pG5luc reporter; scaled: DMSO wells 0%, SAHA wells 100%; activation, % at 9.1 µM; 3,500 tested, 41% active; AID 686939, 2013;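 active = activation above the solvent-only control well mean plus 3 SD, averaged across control plates, cut at about 5.2% in these data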
Each line names hits and unclear results; the compound was inactive in the other large screens (follow-up assays come after a bar, where shown).

C[C@H](CO)N1C[C@H](C)[C@@H](CN(C)C)Oc2ccc(NC(=O)Cc3cn(C)c4ccccc34)cc2CC1=O	none (no result: ARFGAP1 inh, ASAP1 GAP inh, SMARCA2 activ)
N#C/C(=C/c1ccc(N2CCOCC2)o1)c1nc2ccccc2[nH]1	SMARCA2 activ 9.7 | SMARCA2 conf 16 | VP16 Luc act 17
O=C1CCCC2=C1C(c1ccco1)Nc1ccc3ccccc3c12 (stereo not drawn)	SMARCA2 activ 20.1 | SMARCA2 conf 8.3 | VP16 Luc act inactive
Cc1ccc2nc(Cl)c3cc(C(=O)NCCCN4CCCC4)sc3c2c1	SMARCA2 activ 14 | SMARCA2 conf 10 | VP16 Luc act inactive
CCC(=O)N1[C@@H](CO)[C@@H]2c3ccccc3N(C(=O)c3ccc4c(c3)OCO4)C[C@@H]21	none (no result: ARFGAP1 inh, ASAP1 GAP inh, SMARCA2 activ)
COc1ccc(C=NNC(=O)CCCC(=O)NN=Cc2ccc(OC)c(OC)c2)cc1OC	none (no result: esBAF inh)
C[C@@H]1CN([C@@H](C)CO)C(=O)c2cc(NS(=O)(=O)c3ccc(F)cc3)ccc2O[C@@H](C)CCCCO[C@@H]1CN(C)S(=O)(=O)c1cccs1	none (no result: ARFGAP1 inh, ASAP1 GAP inh, SMARCA2 activ)
CC(C)Oc1ccc(C(=O)NC2CCS(=O)(=O)C2)cc1 (stereo not drawn)	none
NNc1nc2c(-c3ccc(Cl)cc3)nnn2c2ccccc12	SMARCA2 activ 8.4 (no result: esBAF inh) | SMARCA2 conf inactive | VP16 Luc act 11
CSc1nc(SCC(=O)NC(c2ccccc2)c2ccccc2)c2c3c(sc2n1)CN(C)CC3	SMARCA2 activ 12 | SMARCA2 conf inactive | VP16 Luc act inactive
CCNS(=O)(=O)c1ccc(OCCNS(C)(=O)=O)cc1	SMARCA2 activ 8.1 | SMARCA2 conf inactive | VP16 Luc act inactive
COc1cccc(-c2nn(-c3ccccc3)cc2CN(C)C(C)c2ccncn2)c1 (stereo not drawn)	none (no result: esBAF inh)
Cc1cccc(N=O)n1	none (no result: esBAF inh)
C[C@@H]1CN([C@@H](C)CO)S(=O)(=O)c2ccc(-c3ccccc3)cc2O[C@H]1CN(C)Cc1ccccn1	none (no result: ARFGAP1 inh, ASAP1 GAP inh, SMARCA2 activ)
Cc1ccc(C(=O)Nc2cccc(-c3cnc4ccccc4n3)c2)cc1	none
CCOCCCNC(=O)C(c1ccccc1)N(Cc1cccs1)C(=O)CNC(=O)c1ccccc1 (stereo not drawn)	SMARCA2 activ 8.7 | SMARCA2 conf inactive | VP16 Luc act inactive
CCN(C(=O)COC(=O)c1c(-c2ccccc2)noc1C)C1CCS(=O)(=O)C1 (stereo not drawn)	SMARCA2 activ 8.6 | SMARCA2 conf inactive | VP16 Luc act inactive
N#CC(C#N)=C1SC(=Nc2ccccc2)C(=Nc2ccccc2)N1c1ccccc1	SMARCA2 activ 14 (no result: esBAF inh) | SMARCA2 conf inactive | VP16 Luc act inactive
Cc1cc(C)nc(NS(=O)(=O)c2ccc(NC(=O)C3CC(=O)N(c4ccccc4)C3)cc2)n1 (stereo not drawn)	SMARCA2 activ 8.2 (no result: esBAF inh) | SMARCA2 conf inactive | VP16 Luc act inactive
Cc1ccc(C(=O)N2c3ccccc3CC2C)o1 (stereo not drawn)	none
COc1cccc(CNC(=O)C[C@H]2CC[C@H](NC(=O)C3CCC3)[C@@H](CO)O2)c1	none (no result: ARFGAP1 inh, ASAP1 GAP inh, SMARCA2 activ)
COc1ccc(Br)cc1CN(C)CC(=O)Nc1c(Cl)ccc(C)c1Cl	SMARCA2 activ 8.1 (no result: esBAF inh) | SMARCA2 conf inactive | VP16 Luc act inactive
COc1ccc(NC(=O)c2cccc(OS(=O)(=O)N(C)C)c2)cc1	none
COc1cccc2c(=O)c(C(=O)NCc3cccs3)c[nH]c12	esBAF inh inconclusive, SMARCA2 activ 10.3 | SMARCA2 conf 16.7 | VP16 Luc act 5.9
COc1ccc2nc(N(CCN(C)C)C(=O)c3ccc4ccccc4c3)sc2c1	none
COc1ccccc1C(=O)Nc1nsc(-c2ccccc2)n1	esBAF inh 45.6, SMARCA2 activ 8.8 | SMARCA2 conf 13.4 | VP16 Luc act 15.2
CC(C)NC(=O)N(C)C[C@@H]1OCCCC[C@H](C)Oc2ccc(NS(=O)(=O)c3cn(C)cn3)cc2C(=O)N([C@@H](C)CO)C[C@@H]1C	none (no result: ARFGAP1 inh, ASAP1 GAP inh, SMARCA2 activ)
CCOc1ccc(NC(=O)c2nccnc2CO)cc1	SMARCA2 activ 9.8 | SMARCA2 conf inactive | VP16 Luc act 9.8
N=c1oc2cc(O)ccc2cc1C(=O)Nc1ccc(F)cc1	SMARCA2 activ 10.6 | SMARCA2 conf inactive | VP16 Luc act 6.7
O=C(NCC1CC1)[C@@H]1[C@@H](CO)[C@@H]2Cn3c(ccc(-c4cccc(F)c4)c3=O)[C@@H]2N1CC1CCCC1	none (no result: ARFGAP1 inh, ASAP1 GAP inh, SMARCA2 activ)
Fc1ccc(CSc2ncnc3c2ncn3C2CCCCO2)cc1 (stereo not drawn)	none (no result: esBAF inh)
COc1cccc(-c2nn3c(-c4cccc(C)c4)nnc3s2)c1	SMARCA2 activ 11 | SMARCA2 conf inactive | VP16 Luc act inactive
C[C@@H]1CN([C@@H](C)CO)C(=O)c2cc(NS(=O)(=O)c3cccs3)ccc2O[C@@H](C)CCCCO[C@@H]1CN(C)C(=O)Nc1ccccc1	none (no result: ARFGAP1 inh, ASAP1 GAP inh, SMARCA2 activ)
CC(C)C(=O)Nc1ccc(C(=O)N/N=C/c2cc(Br)cc(Br)c2O)cc1	SMARCA2 activ 11 (no result: esBAF inh) | SMARCA2 conf inactive | VP16 Luc act inactive
Cc1ccc(NC(=O)c2sc3nc(C)cc(C)c3c2N)cc1	SMARCA2 activ 9.9 | SMARCA2 conf inactive | VP16 Luc act 15.2
C[C@H]1COc2cc(N3CCC[C@H]3CO)ccc2S(=O)(=O)N1	SMARCA2 activ 10 (no result: esBAF inh) | SMARCA2 conf inactive | VP16 Luc act inactive
C[C@H]1CN([C@@H](C)CO)C(=O)c2cc(NC(=O)C3CC3)ccc2O[C@H]1CN(C)C	none (no result: ARFGAP1 inh, ASAP1 GAP inh, SMARCA2 activ)
CNc1ncnc2c1ncn2[C@@H]1O[C@H](CO)[C@@H](O)[C@H]1O	SMARCA2 activ 8.4 | SMARCA2 conf inactive | VP16 Luc act inactive
COc1ccc(/C=N/Nc2cc(N3CCOCC3)ncn2)c(OC)c1	none
CC(=O)Nc1ccc(-c2cn3cc(C)ccc3n2)cc1	SMARCA2 activ 8.1 (no result: esBAF inh) | SMARCA2 conf inactive | VP16 Luc act 11.0
CSc1nc(NCC(C)O)c2c3c(sc2n1)CN(C)CC3 (stereo not drawn)	none
CC(C)NC(=O)Nc1ccc2c(c1)C(=O)N([C@H](C)CO)C[C@H](C)[C@@H](CN(C)Cc1ccc(Cl)c(Cl)c1)OCCCC[C@H](C)O2	none (no result: ARFGAP1 inh, ASAP1 GAP inh, SMARCA2 activ)
COc1ccc(Br)cc1CN(C)CC(=O)NCCc1ccccc1	none
COn1c(SC(C)C)nc2ccccc2c1=O	none
COC(=O)C1=C(C)N(Cc2cccc(C(F)(F)F)c2)C(=NCc2ccccc2C(F)(F)F)NC1c1cccc(C(F)(F)F)c1 (stereo not drawn)	none (no result: esBAF inh)
